In ChEMBL document CHEMBL1136847, “Syntheses and potential anti-prostate cancer activities of ionone-based chalcones” (Bioorg Med Chem Lett, 2009):

System: T1, Androgen receptor (Homo sapiens), P10275 [H875Y]
T1 sequence (whole entry): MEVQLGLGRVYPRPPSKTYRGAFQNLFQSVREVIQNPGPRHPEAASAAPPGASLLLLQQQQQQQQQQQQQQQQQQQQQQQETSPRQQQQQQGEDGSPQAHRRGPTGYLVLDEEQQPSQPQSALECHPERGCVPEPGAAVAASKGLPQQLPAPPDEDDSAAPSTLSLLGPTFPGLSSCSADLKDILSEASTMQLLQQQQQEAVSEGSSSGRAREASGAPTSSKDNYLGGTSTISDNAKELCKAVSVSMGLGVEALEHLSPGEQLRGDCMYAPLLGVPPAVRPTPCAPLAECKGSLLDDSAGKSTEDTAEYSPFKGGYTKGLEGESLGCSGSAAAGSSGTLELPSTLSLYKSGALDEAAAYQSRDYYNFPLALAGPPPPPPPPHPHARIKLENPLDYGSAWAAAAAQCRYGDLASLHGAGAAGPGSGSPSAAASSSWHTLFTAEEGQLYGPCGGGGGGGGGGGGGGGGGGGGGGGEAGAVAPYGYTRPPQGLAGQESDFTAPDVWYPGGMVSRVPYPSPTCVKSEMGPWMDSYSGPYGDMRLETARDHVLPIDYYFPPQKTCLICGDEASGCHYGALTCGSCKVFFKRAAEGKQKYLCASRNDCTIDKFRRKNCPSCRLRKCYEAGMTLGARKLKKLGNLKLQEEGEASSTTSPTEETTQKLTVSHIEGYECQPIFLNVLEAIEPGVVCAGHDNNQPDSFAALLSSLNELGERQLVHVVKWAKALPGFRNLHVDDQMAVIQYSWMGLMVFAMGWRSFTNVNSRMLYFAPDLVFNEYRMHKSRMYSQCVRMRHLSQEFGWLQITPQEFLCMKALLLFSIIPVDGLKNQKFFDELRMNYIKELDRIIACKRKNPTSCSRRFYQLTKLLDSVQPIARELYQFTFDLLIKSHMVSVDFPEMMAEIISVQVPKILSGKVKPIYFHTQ
Experiment: Antagonist activity at androgen receptor H874Y mutant in human PC3 cells transiently transfected with pCMV-MMTV-Luc assessed as suppression of DHT-induced receptor transactivation
Format: functional, cell-based
Conditions: PC-3
In short: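 PC-3 cells seeded 24 h before co-transfection with MMTV-luciferase reporter (100 ng), the wild-type, T877A, W741C or H874Y AR plasmid (10 ng) and Renilla null luciferase (10 ng) using Lipofectamine 2000. Medium switched after 5 h to phenol red-free RPMI 1640 with 10% charcoal-stripped FBS. After 16 h, 0.1 nM DHT ± compound (0.1, 1.0 µM) for 24 h. Dual-luciferase read-out, Renilla-standardized, normalized to DHT alone (100%).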

Compound: CC1=C(/C=C/C(=O)/C=C/c2cccc(C(F)(F)F)c2)C(C)(C)CCC1O (stereo unspecified)
- Activity: Dose-dependent effect
